Values belong to the compound of their own block, whether it stands above or below them. Activity calls are given as the source filed them. The calls are words filed in the database; no cut-off is given here.
How the values were obtained:
[1] = molecular target: T1, DNA excision repair protein ERCC-1/DNA repair endonuclease XPF (Homo sapiens) (UniProt P07992+Q92889); assay: Inhibition of human His6-tagged ERCC1-XPF endonuclease activity expressed in Escherichia coli BL21 (DE3) at 8 uM using [6-FAM-5'-CAGCGCTCGG(20T)CCGAGCGCTG-3'-dabcyl] as substrate measured for 12 mins by fluorescence assay
In short: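 Real-time incision of 100 nM 6-FAM/dabcyl stem-loop substrate by 25 ng recombinant ERCC1-XPF in 50 mM Tris-Cl pH 8, 20 mM NaCl, 0.5 mM DTT, 0.75 mM MnCl₂ at 25°C; fluorescence (ex 485/em 520 nm) read for 12 min.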

Cytochrome P450 1A2 = molecular target: T2, Cytochrome P450 1A2 (Homo sapiens, UniProt P05177); assay: Inhibition of CYP1A2 (unknown origin); format: ADME
T2 sequence (P05177 whole entry): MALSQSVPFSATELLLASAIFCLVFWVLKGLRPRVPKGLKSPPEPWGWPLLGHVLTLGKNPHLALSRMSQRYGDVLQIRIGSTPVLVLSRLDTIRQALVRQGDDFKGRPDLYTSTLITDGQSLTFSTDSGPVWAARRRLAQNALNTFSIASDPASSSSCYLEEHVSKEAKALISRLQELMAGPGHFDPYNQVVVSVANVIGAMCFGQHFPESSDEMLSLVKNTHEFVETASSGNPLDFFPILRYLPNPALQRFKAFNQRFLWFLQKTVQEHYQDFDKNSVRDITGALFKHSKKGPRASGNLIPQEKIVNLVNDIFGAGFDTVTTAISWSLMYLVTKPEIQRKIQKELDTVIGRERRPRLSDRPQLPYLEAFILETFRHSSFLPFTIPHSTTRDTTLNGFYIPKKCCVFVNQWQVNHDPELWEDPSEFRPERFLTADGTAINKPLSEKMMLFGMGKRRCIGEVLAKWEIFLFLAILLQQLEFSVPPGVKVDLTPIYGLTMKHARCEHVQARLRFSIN

Cytochrome P450 2C19 = Cytochrome P450 2C19 (Homo sapiens, UniProt P33261); assay: Inhibition of CYP2C19 (unknown origin); format: ADME
[2] = molecular target: T3, DNA excision repair protein ERCC-1/DNA repair endonuclease XPF (Homo sapiens, UniProt P07992+Q92889)
T3 sequence (P07992 whole entry): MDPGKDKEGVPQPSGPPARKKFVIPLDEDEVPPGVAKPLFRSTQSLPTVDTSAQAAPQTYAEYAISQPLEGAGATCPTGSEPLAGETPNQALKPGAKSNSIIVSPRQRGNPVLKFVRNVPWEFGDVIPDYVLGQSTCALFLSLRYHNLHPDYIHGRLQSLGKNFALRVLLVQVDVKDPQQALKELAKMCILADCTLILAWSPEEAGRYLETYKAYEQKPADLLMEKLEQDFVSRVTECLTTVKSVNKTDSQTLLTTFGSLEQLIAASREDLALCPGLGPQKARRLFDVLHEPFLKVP
T3 sequence (Q92889 whole entry): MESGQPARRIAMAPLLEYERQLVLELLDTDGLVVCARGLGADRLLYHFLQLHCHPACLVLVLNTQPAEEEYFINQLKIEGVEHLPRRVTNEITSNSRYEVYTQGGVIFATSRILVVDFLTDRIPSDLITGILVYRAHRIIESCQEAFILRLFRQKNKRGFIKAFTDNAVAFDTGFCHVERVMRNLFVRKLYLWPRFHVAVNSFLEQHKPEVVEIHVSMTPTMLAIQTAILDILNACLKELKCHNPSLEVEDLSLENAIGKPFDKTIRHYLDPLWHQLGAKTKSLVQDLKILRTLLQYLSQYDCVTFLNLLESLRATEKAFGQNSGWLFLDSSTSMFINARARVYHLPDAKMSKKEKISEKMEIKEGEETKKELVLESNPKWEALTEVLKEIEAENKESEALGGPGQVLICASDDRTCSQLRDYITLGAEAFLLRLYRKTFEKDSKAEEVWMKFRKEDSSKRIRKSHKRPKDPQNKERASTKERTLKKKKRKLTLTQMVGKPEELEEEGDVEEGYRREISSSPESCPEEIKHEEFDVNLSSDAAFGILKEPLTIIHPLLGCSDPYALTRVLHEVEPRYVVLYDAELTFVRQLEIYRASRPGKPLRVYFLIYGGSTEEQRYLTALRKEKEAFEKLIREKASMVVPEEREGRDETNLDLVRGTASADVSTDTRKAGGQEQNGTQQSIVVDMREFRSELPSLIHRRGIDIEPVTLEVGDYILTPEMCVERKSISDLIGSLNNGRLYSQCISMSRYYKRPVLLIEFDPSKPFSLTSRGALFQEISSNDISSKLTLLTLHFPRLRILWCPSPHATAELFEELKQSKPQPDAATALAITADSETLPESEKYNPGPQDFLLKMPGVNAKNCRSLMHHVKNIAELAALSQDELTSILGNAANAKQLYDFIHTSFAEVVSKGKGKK

[3] = Efflux ratio of permeability in human Caco2 cells; format: ADME, cell-based; conditions: Caco-2
[4] = Protein binding in serum (unknown origin); format: ADME, cell-free
Cytochrome P450 2C9 = Cytochrome P450 2C9 (Homo sapiens, UniProt P11712); assay: Inhibition of CYP2C9 (unknown origin); format: ADME
Cytochrome P450 3A4 = Cytochrome P450 3A4 (Homo sapiens, UniProt P08684); assay: Inhibition of CYP3A4 (unknown origin) using midazolam as substrate; format: ADME
[5] = Stability of the compound in human liver microsomes; format: ADME, Microsome
Cytochrome P450 2D6 = Cytochrome P450 2D6 (Homo sapiens, UniProt P10635); assay: Inhibition of CYP2D6 (unknown origin); format: ADME
HCT-116 [6] = assay: Phototoxicity against human HCT116 cells assessed as reduction in colony formation at 2 uM incubated for 1 hr prior to compound washout followed by 254 nm UV irradiation and subsequent compound addition measured after 10 days by crystal violet staining-based assay; format: functional, cell-based
In short: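 HCT-116 cells plated in triplicate (100-800 cells), attached overnight, treated 1 h with 1 or 2 μM compound, exposed to 0-10 J/m² 254 nm UV-C, then grown 10 days with inhibitor at 37°C, 5% CO₂. Crystal violet stained colonies counted; plating efficiency and surviving fraction calculated; three independent sets.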

[7] = molecular target: T1, DNA excision repair protein ERCC-1/DNA repair endonuclease XPF (Homo sapiens); assay: Binding affinity to human N-terminal His6-tagged RED-tris-NTA labelled ERCC1 (96 to 297 residues)-XPF (667 to 916 residues) expressed in Escherichia coli BL21 (DE3) at 10 uM measured after 20 mins by microscale thermophoresis assay
In short: (§1)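 Truncated His-tagged dERCC1 (96-297) and dXPF (667-916) from BL21(DE3), labelled with RED-tris-NTA, at 20 nM singly or as equimolar dimer in 20 mM HEPES pH 7.4, 50 mM NaCl, 1 mM DTT, 2 mM MgCl2, 5% glycerol, 0.01% CHAPS; 10 μM compound or DMSO, 20 min room temperature; MST at high power, 670 nm emission.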

HCT-116 [8] = assay: (§2) Potentiation of cyclophosphamide-induced cytotoxicity against human HCT116 cells assessed as reduction in colony formation at 2 uM incubated for 4 hrs prior to 50 uM cyclophosphamide addition for 24 hrs followed by compound washout and subsequent compound redosing and measured after 8 days by crystal violet staining-based assay; format: functional, cell-based
In short: (§3)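 HCT-116 cells plated in triplicate, attached overnight, pretreated 4 h with 1 or 2 μM compound, then cyclophosphamide (0-300 μM) added for 24 h; medium replaced with compound alone and incubated 8 more days at 37°C, 5% CO₂. Crystal violet colonies counted, surviving fraction calculated; three independent sets, Student's t-test.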

[9] = molecular target: T1, DNA excision repair protein ERCC-1/DNA repair endonuclease XPF (Homo sapiens); assay: (§4) Inhibition of ERCC1-XPF-mediated nucleotide excision repair in human HCT116 cells assessed as reduction in removal of UV-induced cyclobutane pyrimidine dimer by measuring cyclobutane pyrimidine dimer level at 2 uM incubated for 1 hr prior to compound washout followed by 8 J/m2 UV irradiation and subsequent compound addition and measured after 24 hrs by DAPI staining-based immunofluorescence assay (reference value: 80%); format: cell-based; set-up: scale not given: the % may be the effect or the level left
In short: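 HCT-116 cells on coverslips, 1 h compound pretreatment, 8 J/m² UV-C (254 nm), then fresh medium with compound at 37°C up to 24 h. Fixed, HCl-denatured, stained with anti-thymine dimer antibody plus fluorescent secondary, DAPI mount. Intensity from 50 random cells per treatment, normalized; Student's t-test.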

[10] = Binding affinity to RED-tris-NTA at 10 uM measured after 20 mins by microscale thermophoresis assay; in short: as §1
HCT-116 [11] = assay: as §2, with “human XPF-knockout” for “human”; format: functional, cell-based
[12] = molecular target: T1, DNA excision repair protein ERCC-1/DNA repair endonuclease XPF (Homo sapiens); assay: Binding affinity to human His6-tagged ERCC1-XPF expressed in Escherichia coli BL21 (DE3) assessed as tryptophan fluorescence quenching at 2 uM by spectrofluorimetric method relative to control
In short: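 Intrinsic tryptophan fluorescence of purified ERCC1-XPF (13–20 nM) with 2 μM ligand added from stock, protein dilution kept below 3%; excitation 295 nm, quenching read at 330 nm, room temperature.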

HCT-116 [13] = assay: as §2, with “human XPF-knockout” for “human”, “300” for “50”; format: functional; set-up: scale not given: the % may be the effect or the level left
HCT-116 [14] = assay: Cytotoxicity against human HCT116 cells assessed as reduction in colony formation at 1 to 2 uM; conditions: hct-116, 2 µM
[15] = molecular target: T1, DNA excision repair protein ERCC-1/DNA repair endonuclease XPF (Homo sapiens); assay: Time dependent inhibition of human His6-tagged ERCC1-XPF endonuclease activity expressed in Escherichia coli BL21 (DE3) at 3 uM using [6-FAM-5'-CAGCGCTCGG(20T)CCGAGCGCTG-3'-dabcyl] as substrate in presence of 5 to 10% DMSO by fluorescence assay
In short: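 ERCC1-XPF preincubated with 3 μM compound in 10% or 5% DMSO; reactions started at T0 with substrate, or at T12 […]. Same stem-loop incision read-out (ex 485/em 520) in Tris-Cl pH 8, MnCl2 buffer at 25°C.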

HCT-116 [16] = assay: as §2, with “300” for “50”; format: functional; set-up: scale not given: the % may be the effect or the level left; in short: as §3
[17] = Binding affinity to 6-FAM-5'-CAGCGCTCGG(20T)CCGAGCGCTG-3'-dabcyl DNA (unknown origin) by spectrofluorimetric method
In short: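 FAM/dabcyl-labelled stem-loop DNA substrate excited at 490 nm, emission at 520 nm followed as a function of ligand concentration; Kd obtained by nonlinear regression assuming unimodal binding.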

[18] = molecular target: T1, DNA excision repair protein ERCC-1/DNA repair endonuclease XPF (Homo sapiens); assay: as §4, with “dimer” for “dimer by measuring cyclobutane pyrimidine dimer level”, “assay” for “assay (reference value: 80%)”; format: cell-based
In short: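 HCT-116 cells on coverslips pretreated 1 h with compound, then 8 J/m² UV-C (254 nm) and re-fed medium with compound; incubated at 37°C up to 24 h. Methanol-fixed, HCl-denatured cells stained with anti-thymine dimer antibody and fluorescent secondary, DAPI mounted. Intensity quantified from 50 random cells per treatment; Student's t-test.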

Sequence of Cytochrome P450 2C9 (P11712 whole entry): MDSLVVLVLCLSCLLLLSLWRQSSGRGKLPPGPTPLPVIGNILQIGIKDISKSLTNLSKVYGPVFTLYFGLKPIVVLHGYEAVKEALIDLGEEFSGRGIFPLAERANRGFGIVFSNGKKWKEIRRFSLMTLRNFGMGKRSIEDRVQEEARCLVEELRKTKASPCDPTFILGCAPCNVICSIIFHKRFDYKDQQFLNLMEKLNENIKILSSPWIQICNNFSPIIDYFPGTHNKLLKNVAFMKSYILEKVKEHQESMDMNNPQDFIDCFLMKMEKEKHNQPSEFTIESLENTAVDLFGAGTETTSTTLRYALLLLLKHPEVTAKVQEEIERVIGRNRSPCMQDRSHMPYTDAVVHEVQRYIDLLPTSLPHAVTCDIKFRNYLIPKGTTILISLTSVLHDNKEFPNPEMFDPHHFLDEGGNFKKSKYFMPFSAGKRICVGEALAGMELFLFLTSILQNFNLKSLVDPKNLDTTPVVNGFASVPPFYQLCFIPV
Sequence of Cytochrome P450 2D6 (P10635 whole entry): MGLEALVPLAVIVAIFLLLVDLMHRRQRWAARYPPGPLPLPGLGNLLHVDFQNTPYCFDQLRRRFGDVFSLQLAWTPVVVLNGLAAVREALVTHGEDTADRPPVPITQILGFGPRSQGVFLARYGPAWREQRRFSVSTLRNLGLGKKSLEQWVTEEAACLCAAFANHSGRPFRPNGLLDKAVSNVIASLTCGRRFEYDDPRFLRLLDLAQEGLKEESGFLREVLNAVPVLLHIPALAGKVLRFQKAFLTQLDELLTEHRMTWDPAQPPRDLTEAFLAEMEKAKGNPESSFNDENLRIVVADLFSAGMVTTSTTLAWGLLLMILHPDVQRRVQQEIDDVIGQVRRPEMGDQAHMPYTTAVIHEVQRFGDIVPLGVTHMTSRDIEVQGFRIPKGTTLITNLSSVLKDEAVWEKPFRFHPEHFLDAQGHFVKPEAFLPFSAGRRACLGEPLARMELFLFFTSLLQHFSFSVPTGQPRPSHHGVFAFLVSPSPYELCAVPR
Sequence of Cytochrome P450 2C19 (P33261 whole entry): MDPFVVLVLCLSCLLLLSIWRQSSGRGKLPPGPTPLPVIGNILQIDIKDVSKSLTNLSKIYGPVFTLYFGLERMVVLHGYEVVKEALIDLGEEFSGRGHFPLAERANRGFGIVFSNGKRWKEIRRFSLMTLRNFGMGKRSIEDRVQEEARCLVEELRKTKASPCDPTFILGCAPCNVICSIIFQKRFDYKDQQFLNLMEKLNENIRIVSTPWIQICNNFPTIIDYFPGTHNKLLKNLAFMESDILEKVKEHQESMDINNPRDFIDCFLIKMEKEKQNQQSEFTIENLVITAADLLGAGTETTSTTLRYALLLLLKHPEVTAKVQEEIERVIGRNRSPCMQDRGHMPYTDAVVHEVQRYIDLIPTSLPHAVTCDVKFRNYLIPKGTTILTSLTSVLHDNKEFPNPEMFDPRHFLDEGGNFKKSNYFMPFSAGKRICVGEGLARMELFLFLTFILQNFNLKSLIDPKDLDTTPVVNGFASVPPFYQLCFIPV
Sequence of Cytochrome P450 3A4 (P08684 whole entry): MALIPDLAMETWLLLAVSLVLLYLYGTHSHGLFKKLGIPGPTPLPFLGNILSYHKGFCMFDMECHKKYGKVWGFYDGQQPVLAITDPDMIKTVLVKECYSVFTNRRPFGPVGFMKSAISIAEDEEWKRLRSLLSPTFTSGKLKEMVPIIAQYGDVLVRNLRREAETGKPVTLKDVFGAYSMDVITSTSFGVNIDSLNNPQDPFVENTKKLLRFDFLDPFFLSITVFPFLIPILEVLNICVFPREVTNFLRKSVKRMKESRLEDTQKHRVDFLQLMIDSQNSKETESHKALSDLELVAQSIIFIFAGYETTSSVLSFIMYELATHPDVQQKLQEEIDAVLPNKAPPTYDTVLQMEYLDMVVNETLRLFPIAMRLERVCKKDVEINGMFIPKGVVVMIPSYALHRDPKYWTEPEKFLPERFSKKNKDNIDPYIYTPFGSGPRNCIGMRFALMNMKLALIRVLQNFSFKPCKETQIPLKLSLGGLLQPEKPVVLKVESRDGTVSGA

inhibition [1]: Active
Structure (SMILES): COc1ccc2nc3cc(Cl)ccc3c(Nc3ccc(O)c(CN4CCN(C5CCCCC5)CC4)c3)c2c1

Structure (SMILES): COc1ccc2nc3cc(Cl)ccc3c(Nc3ccc(O)c(CN4CCN(C)CC4)c3)c2c1
IC50 (Cytochrome P450 1A2): 10 to 50 µM
IC50 (Cytochrome P450 2C19): 10 to 50 µM
IC50 [2]: 1.86 µM
efflux ratio [3]: 11.2
PB [4]: Active
IC50 (Cytochrome P450 2C9): 10 to 50 µM
IC50 (Cytochrome P450 3A4): 1 to 10 µM
inhibition [1]: Active
Stability [5]: Unstable
IC50 (Cytochrome P450 2D6): 1 to 10 µM

IC50 (Cytochrome P450 2C19): > 1 µM
Activity [7]: Active
Activity [9]: 60%
PB [4]: Active
Activity [10]: inactive
IC50 (Cytochrome P450 2C9): > 1 µM
Activity [12]: 23%
IC50 (Cytochrome P450 3A4): > 1 µM
inhibition [1]: Active
TDI [15]: Active
IC50 (Cytochrome P450 2D6): > 1 µM
Kd [17]: 2.1 µM
Structure (SMILES): COc1ccc2nc3cc(Cl)ccc3c(Nc3ccc(O)c(CN4CCN(CCN(C)C)CC4)c3)c2c1
Activity (HCT-116 [6]): Active
Activity (HCT-116 [8]): Active
Activity (HCT-116 [11]): Active
Activity (HCT-116 [13]): 100%
Activity (HCT-116 [14]): Non-Toxic
Activity (HCT-116 [16]): 100%

inhibition [18]: inactive
Activity [12]: 3%
Structure (SMILES): COc1ccc2nc3cc(Cl)ccc3c(Nc3ccc(O)c(CN4CCN(c5ccc(Cl)c(Cl)c5)CC4)c3)c2c1
